Assay results published in article PMC9121347 (Bioconjugate Chemistry, 2022).

Assays:
[1] = system: phosphorylation of Akt in hCMEC/D3 monolayers; assay type: cell-based, human; settings: 100 nM, 20 min, 37 °C in DMEM, Western blot, n = 3
Method in brief: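 hCMEC/D3 monolayers treated ± test compound (100 nM) in DMEM, 20 min, 37 °C, washed thrice with PBS, lysed in RIPA with protease/phosphatase inhibitors, protein by BCA. […] Blocked in 5% milk; anti-vinculin, Akt, p-Akt (S473) at 1:1000 overnight at 4 °C; dye-conjugated secondary at 1:2000, 1 h RT. p-AKT/AKT ratio, mean ± SD, unpaired t-test.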

[2] = system: AD (APP/PS1) mice; test: Dynamic microPET/CT imaging, AD mice; assay type: in vivo, mouse; settings: AD (APP/PS1) vs normal (B6SJL) mice; any time point

Molecule | phosphorylation of Akt (p-AKT/AKT ratio) [1] | difference in uptake between normal and AD groups (brain and heart) [2]
NOTA-insulin: insulin with p-SCN-Bn-NOTA linked to the lysine residue of chain B; labeling precursor | stimulated the phosphorylation of Akt | –
CNc1ccc(-c2nc3ccc(O)cc3s2)cc1 [[^11C]PIB, N-methyl [^11C] 2-(4′-methylaminophenyl)-6-hydroxy-benzothiazole] | – | neither of them showed any significant difference in the uptake between normal and AD groups at any time point
[18F]c1ccc(-c2ccc3c(c2)[nH]c2ccncc23)cn1 [[^18F]AV1451, 7-(6-[^18F]fluoropyridin-3-yl)-5H-pyrido[4,3-b]indole] | – | neither of them showed any significant difference in the uptake between normal and AD groups at any time point
